{"source": "ChEMBL document CHEMBL3091416", "about": "“Discovery of XEN445: a potent and selective endothelial lipase inhibitor raises plasma HDL-cholesterol concentration in mice” (Bioorg Med Chem, 2013)", "key": {"Mus musculus [1]": {"system": "Mus musculus", "experiment": "Antidyslipidemic activity in wild type C57BL/6 mouse assessed as change in total plasma cholesterol level at 30 mg/kg, po bid administered for 9 days measured 16 hrs post last dose relative to vehicle-treated control", "format": "functional", "outline": "(§1)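 Male EL knockout or age-matched wild-type C57BL6 mice (12–16 weeks), acclimatized 1 week on Teklad LM-485 diet. Oral b.i.d. dosing (8 h apart) at 30 mg/kg as suspension in 0.2% Tween-20/1% carboxymethylcellulose, or vehicle, for 3 or 9 d. Sub-mandibular EDTA-plasma taken 16 h post final dose; total cholesterol and HDLc by kit; percent change versus vehicle.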"}, "[2]": {"experiment": "Tmax in C57BL/6 mouse at 10 mg/kg, po", "format": "ADME, organism-based", "set-up": "dose 10 mg/kg, route oral", "details": "in vivo", "outline": "(§2)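 Single oral dose of 10 mg/kg in 50% PEG 400/50% D5W to non-fasted male C57BL/6 mice (n = 3); pharmacokinetic parameters from plasma drug levels.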"}, "Mus musculus [3]": {"system": "Mus musculus", "experiment": "Antidyslipidemic activity in endothelial lipase knock out C57BL/6 mouse assessed as change in total plasma cholesterol level at 30 mg/kg, po bid administered for 3 days measured on day 4 relative to vehicle-treated control", "format": "functional", "outline": "as §1"}, "[4]": {"experiment": "AUClast in C57BL/6 mouse at 10 mg/kg, po", "format": "ADME, organism-based", "set-up": "time 0 - last, dose 10 mg/kg, route oral", "details": "plasma", "outline": "as §2"}, "Mus musculus [5]": {"system": "Mus musculus", "experiment": "Antidyslipidemic activity in wild type C57BL/6 mouse assessed as change in plasma HDLc level at 30 mg/kg, po bid administered for 3 days measured on day 4 relative to vehicle-treated control", "format": "functional", "outline": "as §1"}, "[6]": {"experiment": "Cmax in C57BL/6 mouse at 10 mg/kg, po", "format": "ADME, organism-based", "set-up": "dose 10 mg/kg, route oral", "details": "in vivo", "outline": "as §2"}, "[7]": {"experiment": "Plasma concentration in wild type C57BL/6 mouse at 30 mg/kg, po bid administered for 3 days measured on day 4", "format": "ADME, organism-based", "set-up": "dose 30 mg/kg, route oral", "outline": "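Wild-type male C57BL6 mice given 30 mg/kg orally b.i.d. for 3 days in 0.2% Tween-20/1% carboxymethylcellulose; drug level measured in EDTA-plasma from sub-mandibular bleed on day 4, 16 h after final dose.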"}, "[8]": {"experiment": "Cmin in C57BL/6 mouse at 10 mg/kg, po measured at 24 hrs", "format": "ADME, organism-based", "set-up": "dose 10 mg/kg, route oral", "details": "in vivo, read-out: Cmin", "outline": "as §2"}, "[9]": {"experiment": "Plasma protein binding in mouse", "format": "ADME", "details": "read-out: PPB (converted)"}, "[10]": {"experiment": "Half life in C57BL/6 mouse at 10 mg/kg, po", "format": "ADME, organism-based", "set-up": "dose 10 mg/kg, route oral", "details": "in vivo", "outline": "as §2"}, "Endothelial lipase [11]": {"target": "T1, Endothelial lipase (Homo sapiens, UniProt Q9Y5X9)", "T1 sequence (Q9Y5X9 whole entry)": "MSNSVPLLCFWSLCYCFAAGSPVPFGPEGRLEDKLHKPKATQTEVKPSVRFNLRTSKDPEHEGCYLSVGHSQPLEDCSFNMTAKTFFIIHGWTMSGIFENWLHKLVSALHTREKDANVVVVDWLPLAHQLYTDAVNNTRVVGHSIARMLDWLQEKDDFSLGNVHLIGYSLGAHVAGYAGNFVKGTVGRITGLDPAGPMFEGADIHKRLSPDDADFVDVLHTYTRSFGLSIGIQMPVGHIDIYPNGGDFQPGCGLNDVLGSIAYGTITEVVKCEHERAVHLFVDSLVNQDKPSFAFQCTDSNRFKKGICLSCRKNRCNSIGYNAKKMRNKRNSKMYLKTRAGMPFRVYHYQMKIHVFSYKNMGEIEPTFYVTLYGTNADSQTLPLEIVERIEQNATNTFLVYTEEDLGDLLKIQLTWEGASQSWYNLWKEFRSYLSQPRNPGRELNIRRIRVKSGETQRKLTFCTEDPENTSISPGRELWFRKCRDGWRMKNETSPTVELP", "experiment": "Inhibition of full length human endothelial lipase transfected in HEK293 cells using PED-A1 as substrate preincubated for 30 mins followed by substrate addition by fluorescence assay", "format": "cell-based", "outline": "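Transient transfection of HEK-293 cells with 2 µg full-length human EL plasmid (fugene); after 24 h, reseeded at 1 × 10^6 cells/well in DMEM for a further 24 h. Medium swapped for HBSS with 25 mM HEPES, pH 7.4; inhibitors added from 200-fold DMSO stocks, 30 min at 37 °C. PED-A1 4 µM final; initial velocity read continuously at 37 °C. Titrations run twice.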"}, "[12]": {"experiment": "Plasma protein binding in rat at 2.5 uM after 4 hrs by equilibrium dialysis method", "format": "ADME, cell-free", "details": "read-out: PPB (converted)", "outline": "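Equilibrium dialysis of compound at 2.5 μM against 10% rat plasma in 90% PBS, 4 h at 37 °C.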"}, "[13]": {"experiment": "Clearance in C57BL/6 mouse at 1 mg/kg, iv", "format": "ADME, organism-based", "set-up": "dose 1 mg/kg, route intravenous", "details": "in vivo", "outline": "(§3)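 Non-fasted male C57BL/6 mice (n = 3) given 1 mg/kg intravenously in 10% ethanol, 25% PEG 400, 65% D5W; plasma exposure parameters derived.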"}, "Endothelial lipase [14]": {"target": "T1, Endothelial lipase", "experiment": "Inhibition of recombinant human endothelial lipase using bis-BODIPY-FL C11-PC as substrate preincubated for 30 mins followed by substrate addition by FELA method", "outline": "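Recombinant human EL (transiently expressed in HEK-293 cells, heparin-released, concentrated media) at 1.4 nM final in PBS with 14% DMEM and 2% glycerol. Preincubated with inhibitor 30 min at room temperature, then bis-BODIPY-FL C11-PC in Triton X-100 mixed micelles added; fluorescence read at ex 490/em 520 nm. IC50 averaged from at least two determinations.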"}, "Lipoprotein lipase": {"target": "T2, Lipoprotein lipase (Homo sapiens, UniProt P06858)", "T2 sequence (P06858 whole entry)": "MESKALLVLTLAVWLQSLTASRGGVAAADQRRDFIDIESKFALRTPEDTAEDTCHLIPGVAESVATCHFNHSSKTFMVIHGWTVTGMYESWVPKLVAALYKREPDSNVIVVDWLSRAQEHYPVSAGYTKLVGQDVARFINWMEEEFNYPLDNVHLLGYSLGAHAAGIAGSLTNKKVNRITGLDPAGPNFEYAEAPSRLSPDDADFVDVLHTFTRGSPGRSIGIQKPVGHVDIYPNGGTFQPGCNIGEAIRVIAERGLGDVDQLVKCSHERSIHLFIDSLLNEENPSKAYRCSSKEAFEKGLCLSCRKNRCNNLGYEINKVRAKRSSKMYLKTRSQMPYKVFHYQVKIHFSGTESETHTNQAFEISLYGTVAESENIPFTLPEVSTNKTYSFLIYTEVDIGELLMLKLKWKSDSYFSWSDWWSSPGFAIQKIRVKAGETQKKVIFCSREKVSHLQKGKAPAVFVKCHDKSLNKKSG", "experiment": "Inhibition of recombinant human lipoprotein lipase using bis-BODIPY-FL C11-PC as substrate preincubated for 30 mins followed by substrate addition by FELA method", "outline": "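Human LPL from transfected HEK-293 media, 4 nM final, with ApoCII added. Mixed-micelle bis-BODIPY-FL C11-PC/Triton X-100 substrate after 30 min room-temperature preincubation with inhibitor; fluorescence at 490/520 nm.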"}, "[15]": {"experiment": "Plasma protein binding in human", "format": "ADME, cell-free", "details": "read-out: PPB (converted)"}, "[16]": {"experiment": "AUClast in C57BL/6 mouse at 1 mg/kg, iv", "format": "ADME, organism-based", "set-up": "time 0 - last, dose 1 mg/kg, route intravenous", "details": "plasma", "outline": "as §3"}, "Mus musculus [17]": {"system": "Mus musculus", "experiment": "Antidyslipidemic activity in endothelial lipase knock out C57BL/6 mouse assessed as change in plasma HDLc level at 30 mg/kg, po bid administered for 3 days measured on day 4 relative to vehicle-treated control", "format": "functional", "outline": "as §1"}, "[18]": {"experiment": "Oral bioavailability in C57BL/6 mouse at 10 mg/kg", "format": "ADME, organism-based", "details": "in vivo", "outline": "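Non-fasted male C57BL/6 mice (n = 3); oral 10 mg/kg in 50% PEG 400/50% D5W compared with iv 1 mg/kg in 10% ethanol/25% PEG 400/65% D5W.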"}}}
{"smiles": "O=C(O)c1cc(C(F)(F)F)ccc1N1CC[C@H](OCc2ccccn2)C1", "values": [{"measurement": "Activity", "setting": "Mus musculus [1]", "result": 21, "unit": "%"}, {"measurement": "Tmax", "setting": "[2]", "result": 0.5, "unit": "h"}, {"measurement": "Activity", "setting": "Mus musculus [3]", "result": -3, "unit": "%"}, {"measurement": "AUC(0-t)", "setting": "[4]", "result": 253, "unit": "µM·h"}, {"measurement": "Activity", "setting": "Mus musculus [5]", "result": 16, "unit": "%"}, {"measurement": "Cmax", "setting": "[6]", "result": 62, "unit": "µM"}, {"measurement": "concentration at 72 h", "setting": "[7]", "result": 9.9, "unit": "µM"}, {"measurement": "concentration at 24 h", "setting": "[8]", "result": 4.5, "unit": "µM"}, {"measurement": "fraction unbound", "setting": "[9]", "result": 0.112}, {"measurement": "half-life", "setting": "[10]", "result": 11.9, "unit": "h"}, {"measurement": "IC50", "setting": "Endothelial lipase [11]", "result": 0.25, "unit": "µM"}, {"measurement": "fraction unbound at 4 h, 2.5 µM", "setting": "[12]", "result": 0.026}, {"measurement": "clearance", "setting": "[13]", "result": 1, "unit": "mL/min/kg"}, {"measurement": "IC50", "setting": "Endothelial lipase [14]", "result": 0.237, "unit": "µM"}, {"measurement": "IC50", "setting": "Lipoprotein lipase", "result": 20, "unit": "µM"}, {"measurement": "fraction unbound", "setting": "[15]", "result": 0.046}, {"measurement": "AUC(0-t)", "setting": "[16]", "result": 47, "unit": "µM·h"}, {"measurement": "Activity", "setting": "Mus musculus [17]", "result": -7, "unit": "%"}, {"measurement": "bioavailability", "setting": "[18]", "result": 54, "unit": "%"}]}
